# Screening results: PubChem BioAssay, The Scripps Research Institute Molecular Screening Center
# OXTR ag: human OXTR agonism | activation, % at 3 µM | 0.32% of 320,000 active | CHO-OTR cells, Fluo-8 calcium fluorescence; normalized: DMSO 0%, oxytocin 100% | P30559 | AID 2435;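 active = activation above the mean of all tested compounds plus 3 SD, cutoff set per screening run, cut at about 20% in these data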;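 also: peak over basal fluorescence ratio from a 100 s FLIPR kinetic read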
# Target sequence (P30559 whole entry, looked up): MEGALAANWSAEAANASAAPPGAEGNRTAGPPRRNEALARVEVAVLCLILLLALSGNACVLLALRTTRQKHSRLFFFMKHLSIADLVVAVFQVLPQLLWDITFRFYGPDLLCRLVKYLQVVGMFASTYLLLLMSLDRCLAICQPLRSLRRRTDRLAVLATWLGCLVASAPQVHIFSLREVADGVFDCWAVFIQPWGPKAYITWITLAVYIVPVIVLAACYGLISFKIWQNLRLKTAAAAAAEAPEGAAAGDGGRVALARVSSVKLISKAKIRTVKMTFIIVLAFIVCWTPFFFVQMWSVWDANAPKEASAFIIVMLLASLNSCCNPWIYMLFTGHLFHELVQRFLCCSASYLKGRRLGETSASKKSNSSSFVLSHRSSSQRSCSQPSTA
# OXTR potentiate: potentiators of human oxytocin receptor; P30559; CHO-OTR cells, Fluo-8 calcium fluorescence, potentiator mode; 0% = oxytocin EC15, 100% = EC100; activation, % at 3 µM; 0.061% of 320,000 active;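 active = activation above that plate's cutoff, the mean activation of tested compounds plus 3 SD, cut at about 6.6% in these data, passing the limit was not always enough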;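 also: 100% uses oxytocin at 75 nM as the full agonist control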
#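 Assay system: CHO cell line stably expressing human OTR | Also added: Oxytocin at about EC15, sub-maximal agonist stimulus | Times: Compound 6 min at room temperature before oxytocin, 100 s read | Measured by: Fluo-8 intracellular calcium fluorescence, ex 470-495, em 515-575 nm | Controls: EC15 oxytocin alone as 0%, 75 nM oxytocin as 100%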
# V1R ag counter: activates human V1a receptor in oxytocin agonist counter-screen. 0.25% of 320,000 active. activation, % at 3 µM. CHO-V1R cells, Fluo-8 calcium fluorescence, agonist mode; 0% DMSO, 100% 3 nM vasopressin. AID 2797. P37288;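 active = activation above the mean activation of all tested compounds plus 3 SD, per screening run, cut at about 20% in these data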;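 also: signal is peak over basal fluorescence ratio across a 100 second FLIPR read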
# zfTRPN1 agonist: agonists of zebrafish TRPN1 channel; AID 1424; HEK293 zebrafish TRPN1-YFP, Fluo-8 calcium fluorescence; 100% = response to 87 µM carbachol; activation, % at 3 µM; 0.18% of 220,000 active;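 active = activation above its plate's cutoff, the mean activation of test wells on that plate plus 3 SD, cut at about 19% in these data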;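 also: 0% = DMSO alone and 100% = 87 µM carbachol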
#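 Material: zebrafish TRPN1-YFP in HEK293 cells. Doses: one dose of 3 µM, 0.3% DMSO. Incubation: dye 1 h 37 °C plus 30 min RT. Measured by: intracellular calcium fluorescence with Fluo-8.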
# TRPML3 ag: human mucolipin-3 channel agonism; 0.29% of 220,000 active; activation, % at 3 µM; Q8TDD5; HEK293 TRPML3-YFP, Fluo-8 calcium fluorescence; 100% = the carbachol control signal;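 active = activation above its plate's cutoff, the mean activation of the plate's test wells plus 3 SD, cut at about 12% in these data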;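 also: 0% = DMSO only wells and 100% = carbachol wells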
#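 Test system: HEK293 cells stably carrying human TRPML3-YFP; Doses: single dose, 3 µM final nominal compound, 0.3% DMSO final; Schedule: dye loading 1 h 37 °C then 30 min ambient, 125 s read; Technique: Fluo-8 calcium fluorescence; Benchmarks: high control carbachol 87 µM, low control DMSO.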
# V1aR agonist cf: confirmation of human vasopressin V1a receptor agonists. activation, % at 3 µM. CHO-V1R cells, Fluo-8 calcium fluorescence, agonist. AID 434964. 20% of 180 active. shares compounds with V1R ag counter;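 active = average activation exceeds primary screen hit cutoff, cut at about 21% in these data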;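 also: peak over basal fluorescence ratio during a 100 s FLIPR read; 0% = DMSO only wells and 100% = 3 nM vasopressin wells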
# OXTR counter: counter-screen for V1a receptor agonists: oxytocin receptor agonists | shares compounds with V1R ag counter | activation, % at 3 µM | CHO-OTR cells, Fluo-8 calcium fluorescence, agonist | AID 434969 | 10% of 180 active;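 active = mean activation over three repeats above the cutoff from the earlier oxytocin receptor agonist screen, cut at about 20% in these data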;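 also: peak over minimum fluorescence ratio within a 100 second FLIPR read; 0% = DMSO only wells and 100% = oxytocin high control wells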
# The depositor's hits bear a star; nt = not tested or not shown. This is a sample that favours compounds with a hit; in the whole collection about 0.55% have one here.
SMILES,OXTR ag,OXTR potentiate,V1R ag counter,zfTRPN1 agonist,TRPML3 ag,V1aR agonist cf,OXTR counter
COC(=O)C(/C=N/OCc1ccc([N+](=O)[O-])cc1)NC(=O)c1ccccc1 (stereo not given),14,-29,25*,3,3,11,18
CN(C)CCn1c(SCc2ccccc2C#N)nc2c(sc3ccccc32)c1=O,0,-5,4,nt,nt,nt,nt
CC(C)C(C(=O)Nc1ccncc1)c1ccc(Cl)cc1 (stereo not given),14,-12,27*,nt,nt,12,16
CCn1c(C)nc2cc(C(=O)N/N=C(\C)c3ccccc3O)ccc21,0,-10,0,1,1,nt,nt
CN(CC(=O)NCc1ccc(F)cc1)CC(=O)Nc1ccc(Cl)c(C(F)(F)F)c1,16,-15,29*,nt,nt,10,13
Cc1ccc2sc(N(CCCN(C)C)C(=O)CCS(=O)(=O)c3ccccc3)nc2c1C,15,-12,24*,nt,nt,2,7
CCN(CC)S(=O)(=O)c1ccc2c(c1)oc(=O)n2CC(=O)NC1CCCCC1,2,-13,3,nt,nt,nt,nt
O=C(O)COc1ccccc1/C=N/NC(=O)CSc1nc2ccccc2n1Cc1ccc(Cl)cc1,-1,-11,1,-1,-1,nt,nt
O=C(CSc1ncc(-c2ccc(F)cc2)n1Cc1ccco1)Nc1nccs1,16,-34,29*,0,-1,11,16
O=C(c1ccc(=O)[nH]n1)N1CCN(S(=O)(=O)c2ccc(C(F)(F)F)cc2)CC1,0,-3,8,nt,nt,nt,nt
COc1ccc(CC(=O)Nc2ccc(NC(=O)c3ccccc3F)cc2)cc1,0,-8,32*,2,0,13,3
COc1ccc(CCNCC(O)COc2ccc(OC)cc2C(C)(C)C)cc1 (stereo not given),18,-12,24*,nt,nt,1,3
COc1cccc(NC(=O)Nc2nc(SC)ns2)c1,12,-8,10,nt,nt,nt,nt
CCCCN(CC)S(=O)(=O)c1ccc(C(=O)Nc2nnc(-c3cccs3)o2)cc1,0,-18,26*,0,0,8,4
O=C(OCCN1C(=O)c2cccc3c(N4CCOCC4)ccc(c23)C1=O)c1ccccc1Cl,12,-11,26*,7,2,30*,42*
O=C(NC(=S)NCCc1ccccn1)c1ccco1,0,0,117*,0,0,0,0
O=C(c1cccs1)N1CCN(c2ncc(Br)cn2)CC1,-1,-4,0,1,1,nt,nt
O=C(COc1ccc(-c2nnco2)cc1)Nc1ccc(C(F)(F)F)cc1,3,-10,21*,nt,nt,4,1
O=c1c(-c2nc3ccccc3s2)cccn1Cc1ccc(Cl)cc1,0,-17,22*,0,1,0,-1
Cn1cc(CN2CCCC(C(=O)Nc3cccc(-c4cc5ccccc5[nH]4)c3)C2)cn1 (stereo not given),8,-14,5,nt,nt,nt,nt
COc1ccccc1CN1C[C@@H]2C[C@@H](c3[nH]c4c(C)cccc4c3C)N3CCC[C@@]23C1=O,14,-15,35*,-2,0,5,2
COC(=O)c1cccc(NC(=O)NC(=O)c2ccc(Cl)cc2)c1,0,-12,0,2,0,nt,nt
Cc1ccc(NC(=O)c2ccc(OC(=S)N3CCOCC3)cc2)cc1,3,-13,26*,0,1,0,0
Cc1cc(NC(=O)Nc2cc(Cl)sc2Cl)no1,0,-9,2,nt,nt,nt,nt
NC(=O)c1nsc(C(=O)N(c2cccc(F)c2)C(C(=O)NC2CCCC2)c2ccco2)c1N (stereo not given),-1,-6,-1,nt,nt,nt,nt
O=C(NCCc1ccccc1)c1ccc(NS(=O)(=O)c2ccc3[nH]c(=O)[nH]c3c2)cc1,1,-7,0,nt,nt,nt,nt
